According to article PMC3856871 (MedChemComm, 2012):
Entries after “also recorded” stand apart in the source; their conditions may differ.

Columns and labels:
[1] = system: MCF-7 breast carcinoma cell line; type: cell-based; settings: MCF-7 cells, 50 μM, 24 h
[2] = system: p53 acetylation at lysine 382; experiment: Western blot on MCF-7 cells, p53 acetylation at lysine 382; type: cell-based; settings: 24 h, 50 μM (Fig. 3)
[3] = system: acetyl-α-tubulin; experiment: Western blot on MCF-7 cells, acetylation status of α-tubulin; type: cell-based; settings: 24 h; for acetyl-α-tubulin accumulation: 50 μM, comparison of SIRT inhibitors (Fig. 3)
Summary of the method: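 MCF-7 cells exposed 24 h to test compound at increasing concentrations […]. Acetylation of α-tubulin (SIRT2 biomarker) and of histone H3-K9 (SIRT1 biomarker) monitored in parallel.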

[4] = system: MCF-7 cells; experiment: proliferative analysis / cell viability assay on MCF-7 cells; type: cell-based; settings: 30 μM, 0-72 h
[5] = molecular target: T1, SIRT2 (Homo sapiens, UniProt Q8IXJ6); experiment: in vitro enzymatic fluorimetric assay, SIRT2 inhibitory activity; type: biochemical; settings: for selectivity for SIRT2 over SIRT1: in vitro
T1 sequence (Q8IXJ6 1-389): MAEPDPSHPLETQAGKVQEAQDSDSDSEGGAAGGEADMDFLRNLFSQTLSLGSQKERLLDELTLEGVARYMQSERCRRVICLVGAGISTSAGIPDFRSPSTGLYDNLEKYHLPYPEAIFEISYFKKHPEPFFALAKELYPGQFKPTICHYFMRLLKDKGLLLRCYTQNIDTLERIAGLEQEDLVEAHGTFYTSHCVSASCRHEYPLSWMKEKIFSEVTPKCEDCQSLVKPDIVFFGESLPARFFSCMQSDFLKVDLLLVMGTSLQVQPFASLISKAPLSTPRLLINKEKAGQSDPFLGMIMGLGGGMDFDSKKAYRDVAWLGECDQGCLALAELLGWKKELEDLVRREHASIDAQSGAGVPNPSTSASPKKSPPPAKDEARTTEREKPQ

[6] = system: pRb phosphorylation at Ser807/Ser811; experiment: Western blot on MCF-7 cells, pRb phosphorylation; type: cell-based; settings: 24 h, 50 μM
[7] = system: H3-K9 acetylation; experiment: Western blot on MCF-7 cells, acetylation status of H3-K9; type: cell-based; settings: 24 h, concentrations up to 50 μM

SMILES | cell cycle phase in which cells accumulate [1] | p53 acetylation at lysine 382 [2] | acetyl-α-tubulin accumulation [3] | also measured
O=C(Nc1cccc(Br)c1)c1cccc(S(=O)(=O)N2CCCCCC2)c1 [AK-7] | increase in cells primarily in G2/M phase | moderately induce p53 acetylation at lysine 382 | no significant effect | 
NC(=O)c1ccc2c(c1)CCc1cc([N+](=O)[O-])ccc1N2 [Compound 8] | high number of cells to accumulate at G2/M phase |  | substantial accumulation of acetyl-α-tubulin | antiproliferative effect [4]: antiproliferative activity; also recorded: abolished cell proliferation completely; selectivity for SIRT2 over SIRT1 [5]: more than 30 fold; pRb phosphorylation at Ser807/Ser811 [6]: impede pRb phosphorylation at Ser807/Ser811; acetylation levels of H3-K9 [7]: without increasing the acetylation levels of H3-K9; acetylation of α-tubulin ([3]; concentrations up to 50 μM): induce hyperacetylation of α-tubulin
CC(C)(C)NS(=O)(=O)c1ccc2c(c1)Nc1ccccc1CC2 [Compound 20] |  |  |  | selectivity for SIRT2 over SIRT1 [5]: more than 30 fold
CN1c2ccc(C(N)=O)cc2CCc2cc([N+](=O)[O-])ccc21 [Compound 29] |  |  |  | loss of SIRT2 potency relative to compound 8 ([5]; N-methyl derivative vs 8): 4 fold
NC(=O)C1CCCc2c1[nH]c1ccc(Cl)cc21 (stereo not drawn) [EX-527] | accumulate predominantly in G1 |  |  | reduction of cell proliferation relative to DMSO vehicle control [4]: approximately 50%
CC(C(=O)Nc1cccc(/N=C/c2c(O)ccc3ccccc23)c1)c1ccccc1 (stereo not drawn) [Salermide] | increase in cells primarily in G2/M phase | moderately induce p53 acetylation at lysine 382 | slight increase in acetyl-α-tubulin | antiproliferative effect [4]: abolished cell proliferation completely
CC(NC(=O)c1ccccc1/N=C/c1c(O)ccc2ccccc12)c1ccccc1 (stereo not drawn) [Sirtinol] | accumulate predominantly in G1 | moderately induce p53 acetylation at lysine 382 | no significant effect | 
